Screening results from PubChem.
Compounds with a hit are over-represented: about 8.9% of the library has one in this group of screens.
HSV augment – enhancers of HSV replication in host cells, fold increase, host cell viability; AID 1956, 2009; HSV replication augmentation in cells; 220,000 compounds, 0.005% hits; maximum fold increase; in the data active = maximum fold increase above about 1.5; tested in PC3 cells
b-catenin transl – modulators of beta-catenin nuclear translocation, primary screen, imaging, HeLa cells, immunofluorescence, high-content; nuclear translocation activity, % at 5 µM; 190,000 compounds, 0.3% hits; AID 1665, 2009;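 active = nuclear translocation activity above 50% at 5 µM, with a well cell count of 50 or more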;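 note: per-cell ratio of nuclear to cytoplasmic median beta-catenin stain intensity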
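Test system: human HeLa cells, endogenous beta-catenin. Times: 24 h compound exposure, 37°C. Measured by: beta-catenin immunofluorescence imaging with DAPI.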
MT stabilizer – microtubule stabilizers in HeLa cells, primary screen, imaging, high-content imaging; HeLa tubulin immunostaining HCS, 24 h; share of cells brighter than vehicle mean+2SD; % tubulin-high responders, % at 10 µM; 200,000 compounds, 0.83% hits;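 active = plate Z-score above 3 for both tubulin-high and condensed-nucleus cell shares, with cell loss under 80%, at 10 µM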;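 note: anti alpha tubulin signal scored within the nucleus-defined area of each cell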
Lmaj promast – Leishmania major promastigote growth inhibition, primary screen | inhibition, % at 10 µM | 200,000 compounds, 9% hits | AID 1063, 2008 | Leishmania major promastigotes, resazurin fluorescence viability; in the data active = inhibition above about 50%;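 note: promastigotes grown with compound for 44 hours at 28 °C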
Dynein cargo inh – inhibitors of GR-EGFP nuclear translocation, primary screen, dynein cargo transport inhibitor project, imaging, high-content, 3617.4 mouse cells; 220,000 compounds, 0.47% hits; AID 1381, 2008; z-score, hits read low; test concentration mostly 20 µM; stimulated with dexamethasone, 1 µM; stronger effect = lower value;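 active = plate z-score of nuclear minus cytoplasmic receptor signal below a set negative limit, without overly bright fluorescence or cell loss, cut at about -3.5 in these data, passing the limit was not always enough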;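 note: z-score of nuclear minus cytoplasmic ring GR-EGFP intensity difference per well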
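Buffer or medium: tet-free, stripped-serum medium; reagent: dexamethasone at 1.0 µM final, 30 min; incubation: 48 h induction, 1 h compound, 30 min dex at 37 °C; measured by: formaldehyde fixation, Hoechst nuclear stain, 10x automated fluorescence imaging; read-out: nuclear-to-cytoplasmic GR-EGFP distribution per well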
Of the large screens only hits and unclear results are named; the others gave an inactive call.

O=C(O)c1cccnc1SC1CC(=O)N(c2ccccc2)C1=O (centres undefined)	none (no result: MT stabilizer, Lmaj promast)
CCC(C)NCC(O)COCc1ccc(Cl)cc1 (centres undefined)	Lmaj promast 60 (no result: b-catenin transl)
CN1CCN(c2ccc([N+](=O)[O-])cc2C(=O)c2ccccc2)CC1	Lmaj promast 56
COCc1cc(=O)[nH]c(Nc2nc3ccc(C)cc3o2)n1	Lmaj promast 99
CCOC(=O)C1CCCN(S(=O)(=O)c2ccccc2)C1 (centres undefined)	none
O=C(CCCCn1c(=O)[nH]c2ccsc2c1=O)NCC1CCCO1 (centres undefined)	none
Cc1c(S(=O)(=O)NCCc2ccccc2)c(=O)n(C)c(=O)n1C	none (no result: MT stabilizer, Lmaj promast)
CCN1CCN(CCNC(=O)c2ccc(/C=C3/Sc4ccccc4N(Cc4ccccc4C)C3=O)cc2)CC1	Lmaj promast 100
COc1ccc(S(=O)(=O)N2CCCC2C(=O)Nn2cnnc2)cc1 (centres undefined)	none
NC1=NC[C@H](c2ccccc2)N1CCCCC1CCCCC1	none (no result: MT stabilizer, Lmaj promast)
Nc1c(C(=O)Nc2ccc(S(=O)(=O)N3CCCC3)cc2)sc2nc3cc4c(cc3cc12)CCC4	MT stabilizer 28 (no result: HSV augment)
COc1ccc(C2Sc3nncn3N2Cc2ccc(C#N)cc2)cc1 (centres undefined)	none
COC(=O)c1nn(-c2ccccc2)c(Cl)c1/C=N/OC(=O)c1ccc(Cl)c(Cl)c1	none
CC(C)(C)c1ccc(CCC(CC(=O)O)CC(=O)O)cc1	none
COc1ccccc1/C=N/NC(=O)c1cccc(OC(F)(F)C(F)F)c1	none
COc1ccccc1N1CCN(C(=O)COc2cc(C)ccc2C)CC1	Lmaj promast 64.2 (no result: b-catenin transl)
COc1nc(-c2ccccc2)ccc1-c1noc(-c2cccs2)n1	none (no result: b-catenin transl)
COc1ccc(N(C)S(=O)(=O)c2cccc3cccnc23)c(OC)c1	b-catenin transl 56.4, MT stabilizer 54.8
CN(CCCC[C@H](CNCc1ccc(-c2ccccc2)cc1)N1C[C@H](c2ccccc2)N(CCc2ccc(Cl)c(Cl)c2)C(=O)C1=O)Cc1ccc(-c2ccccc2)cc1	none (no result: MT stabilizer, Lmaj promast)
Cc1ccccc1CC1(CO)CCCN(Cc2c(C)nn(C)c2Cl)C1 (centres undefined)	none
CC1CCCCC1NCc1cccc([N+](=O)[O-])c1 (centres undefined)	Lmaj promast 83.0
Cc1cc(C)cc(Nc2nc(-c3ccc(S(=O)(=O)N4CCCC4)cc3)cs2)c1	MT stabilizer 19, Lmaj promast 99
COc1cc(CN(C)CCc2ccccc2)ccc1OCc1ccccc1	Lmaj promast 96
O=C(O)CN1C(=O)CSc2ccccc21	none
N#Cc1cc2ccccc2nc1SCC(=O)Nc1ccc(S(=O)(=O)N2CCCC2)cc1	Lmaj promast 96.3
Cc1ccc(S(=O)(=O)c2cc3c(=O)n4ccccc4nc3n(Cc3ccco3)c2=N)cc1	Lmaj promast 62 (no result: HSV augment)
Cc1nn(-c2ccccc2)c(C)c1C(=O)OCC(=O)N1c2ccccc2NC(=O)C1(C)C	Lmaj promast 88 (no result: b-catenin transl)
Cc1nc(SCC(=O)Nc2ccc(N3CCOCC3)cc2)nc(C)c1C	none
O=C(CN(Cc1ccc(Cl)c(Cl)c1)S(=O)(=O)c1ccccc1)N/N=C\c1ccc2c(c1)OCO2	Lmaj promast 88.0
CCN1C(=O)C(CC(=O)Nc2ccc(OC)cc2)N(CCCN2CCN(c3ccc(OC)cc3)CC2)C1=S (centres undefined)	Lmaj promast 72.2 (no result: b-catenin transl)
O=[N+]([O-])c1cc(/C=N/Nc2nc(N3CCCCC3)nc(N3CCCCC3)n2)ccc1O	none
Fc1ccc(N2CCN(C(c3cccs3)c3nnnn3CCc3ccccc3)CC2)cc1 (centres undefined)	Lmaj promast 71
C=CCn1cc(C(=O)N2CCc3ccccc3C2)c(=O)c2cc(S(=O)(=O)N(CC)CC)ccc21	none
COc1ccc(S(=O)(=O)NC(N)=NCCc2ccccc2OC)cc1	none
CCOc1cc(/C=C2\C(=O)N(c3nc(-c4ccc(Br)cc4)cs3)N=C2c2ccccc2)ccc1O	Lmaj promast 100.2 (no result: HSV augment)
Cc1ccc(Nc2nc(-c3ccncc3)nc3ccccc23)cc1	none (no result: MT stabilizer, Lmaj promast)
Cc1cc(N2CCCC2)ccc1/C=C1/C(=O)N(C)C(=S)N1C	MT stabilizer 25 (no result: HSV augment)
S=C(c1ccc(-c2ccc(Cl)cc2Cl)o1)N1CCCCC1	none
O=C(CSc1ccccc1)Nc1ccc(N2CCOCC2)cc1	none (no result: b-catenin transl)
O=C(COc1ccccc1)NCC(=O)N/N=C/c1ccco1	Lmaj promast 56
O=C(c1cccs1)N1CCN(CCCc2ccccc2)CC1	Lmaj promast 96 (no result: b-catenin transl)
COc1cc(CN2CCN(c3cccc(Cl)c3)CC2)cc(OC)c1OC	MT stabilizer 46, Lmaj promast 88
COc1ccc(-c2nncnn2)cc1	HSV augment inconclusive, Lmaj promast 97
Cc1nnc2sc(SCC(=O)Nc3nccs3)nn2c1=O	Lmaj promast 92
CN1CCN(c2ccc([N+](=O)[O-])cc2C(=O)c2ccc(Br)cc2)CC1	b-catenin transl 64, MT stabilizer 20
CCNc1ccc(Br)cc(C(=O)/C=C/c2ccc(Cl)cc2)c1=O	MT stabilizer 16, Lmaj promast 84
O=C(OCc1nc2ccccc2s1)c1cccs1	none
COC(=O)c1ccccc1Sc1ncnc2onc(C)c12	Lmaj promast 56.8
CC(=O)N1CCc2c(sc(NC(=O)CN3C(=O)CCC3=O)c2C(N)=O)C1	none
Nc1c2c(nc3sc4c(c13)CCCC4)CCCCCC2	Lmaj promast 55.1
CCn1c2ccccc2c2cc(Nc3cc(C)nc4ncnn34)ccc21	b-catenin transl 93.6
Cc1cccc(S(=O)(=O)Nc2nc3ccccc3nc2Nc2ccc3c(c2)OCO3)c1	none
N#CC1(c2ccccc2)CCC(=O)N1Cc1ccccc1 (centres undefined)	none (no result: MT stabilizer, Lmaj promast)
O=C(NCC1OCCc2ccccc21)c1ccc(NC(=O)c2cccc(Br)c2)cc1 (centres undefined)	none
OCCC1CN(Cc2cn[nH]c2C2CCCCC2)CCN1Cc1ccccc1 (centres undefined)	none
CCN(CC)C(=O)c1cc2cc([N+](=O)[O-])ccc2s1	none
Cc1ccc(O)c(N=NC2=C(O)CC(C)(C)CC2=O)c1	Lmaj promast 98.9 (no result: b-catenin transl)
CNc1sc(C(=O)c2ccc(F)cc2)c(N)c1-c1nc2ccccc2s1	none (no result: b-catenin transl)
Cc1ccc(N/N=C/c2c(C)c(C#N)c(=O)n(C)c2O)cc1C	Lmaj promast 80
Cc1cc(=O)[nH]c(N/N=C/c2ccccn2)n1	Lmaj promast 98.8
O=C(CSc1nc2ccc(N3CCOCC3)cc2c(=O)n1CCc1ccccc1)NCC1CCCO1 (centres undefined)	none
O=C(Nc1ccccc1Cl)N(Cc1nc2ccccc2c(=O)[nH]1)Cc1cccs1	none
COc1ccc(NC(=O)CC2C(=O)N(CCc3ccccc3)C(=S)N2Cc2cccnc2)cc1 (centres undefined)	Lmaj promast 84.9
C=CCc1cc(OC)ccc1OCCOCCN1CCc2ccccc2C1	Lmaj promast 90
CC(=O)N1CCc2cc(S(=O)(=O)NCCN3CCC(C)CC3)ccc21	Lmaj promast 58 (no result: b-catenin transl)
S=C(Nc1ccc2nsnc2c1)NC1CCCCC1	Lmaj promast 82
O=C(NC(Cc1ccc2c(c1)OCO2)C(=O)NC(Cc1ccccc1)C(=O)O)c1ccccc1 (centres undefined)	Lmaj promast 88 (no result: HSV augment, b-catenin transl)
CN(C)S(=O)(=O)c1ccc(Cl)c(C(=O)Nc2ccccc2[N+](=O)[O-])c1	Lmaj promast 60.8
Oc1cccc(/C=N/NC(=S)Nc2cccnc2)c1O	Lmaj promast 99 (no result: b-catenin transl)
